Results: ChEMBL document CHEMBL4052591, “Evaluation of Jatrophane Esters from Euphorbia spp. as Modulators of Candida albicans Multidrug Transporters” (2017)
Converted amounts (≈) assume the structure as drawn.

What was measured:
Candida albicans [1] = assay: Inhibition of Candida albicans CDR1 expressed in Saccharomyces cerevisiae AD assessed as ratio of MIC80 of fluconazole in combinantion with compound to MIC80 of fluconazole alone for Saccharomyces cerevisiae AD by checkerboard method
In short: (§1)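 CLSI checkerboard in YEPD: 10^4 cells per well, grown 48 h at 30 °C, OD read. Fluconazole 0.15−800 μM was crossed with inhibitor 0.15−800 μM. Run on control AD1-8u− and on strains overexpressing CaCdr1p or CaMdr1p. FIC of each agent = MIC in combination / MIC alone; FICI = sum of both FICs.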

Candida albicans [2] = assay: Inhibition of Candida albicans CDR1 transporter expressed in Saccharomyces cerevisiae AD cells assessed as nile red accumulation at 70 uM after 30 mins by flow cytometric analysis relative to control; format: cell-based; design: Activity: scale not given: the % may be the effect or the level left
In short: (§2)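 S. cerevisiae AD strains overexpressing CaCdr1p (AD-CDR1) or CaMdr1p (AD-MDR1) were grown at 30 °C from OD600 0.1 to 0.25. They were resuspended as a 5% suspension in YEPD:water 1:2. Nile Red (7 μM final) was given ± inhibitor (70 μM) for 30 min at 30 °C. Accumulation was read by flow cytometry on 10 000 cells. Means ± SD, three independent experiments.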

Saccharomyces cerevisiae [3] = assay: Potentiation of fluconazole-induced antifungal activity against Saccharomyces cerevisiae AD1-8u(-) by checkerboard method; format: functional; in short: as §1
Saccharomyces cerevisiae [4] = assay: Antifungal activity against Saccharomyces cerevisiae AD1-8u(-) after 48 hrs; format: functional
In short: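 Growth inhibition of transporter-deleted control S. cerevisiae AD1-8u− over […]; 10^4 cells grown in YEPD for 48 h at 30 °C. OD600 was read and growth without inhibitor was set as 100%. MIC80 is the concentration cutting growth by 80%. Means ± SD from three independent experiments.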

Candida albicans [5] = assay: Inhibition of Candida albicans CDR1 expressed in Saccharomyces cerevisiae AD assessed as potentiation of fluconazole-induced antifungal activity against Saccharomyces cerevisiae AD by checkerboard method; in short: as §1
Candida albicans [6] = assay: Inhibition of Candida albicans CDR1 expressed in Saccharomyces cerevisiae AD assessed as ratio of MIC80 of compound in combinantion with fluconazole to MIC80 of compound alone for Saccharomyces cerevisiae AD by checkerboard method; in short: as §1
Saccharomyces cerevisiae [7] = assay: Resistance index, ratio of MIC80 for Saccharomyces cerevisiae AD over-expressing Candida albicans MDR1 to MIC80 for Saccharomyces cerevisiae AD1-8u(-); format: functional
In short: (§3)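 MIC80 of the transporter-overexpressing strain and the AD1-8u− control strain each measured after 48 h growth at 30 °C over 0.15−80 μM inhibitor, read by OD600. MIC80 is the concentration cutting growth by 80% versus the no-inhibitor control. Resistance index = overexpressing-strain MIC80 divided by control-strain MIC80.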

Candida albicans [8] = assay: Inhibition of Candida albicans MDR1 expressed in Saccharomyces cerevisiae AD assessed as ratio of MIC80 of fluconazole in combinantion with compound to MIC80 of fluconazole alone for Saccharomyces cerevisiae AD by checkerboard method; in short: as §1
Candida albicans [9] = assay: Inhibition of Candida albicans MDR1 expressed in Saccharomyces cerevisiae AD assessed as potentiation of fluconazole-induced antifungal activity against Saccharomyces cerevisiae AD by checkerboard method; in short: as §1
Saccharomyces cerevisiae [10] = assay: Resistance index, ratio of MIC80 for Saccharomyces cerevisiae AD over-expressing Candida albicans CDR1 to MIC80 for Saccharomyces cerevisiae AD1-8u(-); format: functional; in short: as §3
Saccharomyces cerevisiae [11] = assay: Potentiation of fluconazole-induced antifungal activity against Saccharomyces cerevisiae AD1-8u(-) assessed as as ratio of MIC80 of fluconazole in combinantion with compound to MIC80 of fluconazole alone by checkerboard method; format: functional; in short: as §1
Saccharomyces cerevisiae [12] = assay: Potentiation of fluconazole-induced antifungal activity against Saccharomyces cerevisiae AD1-8u(-) assessed as ratio of MIC80 of compound in combinantion with fluconazole to MIC80 of compound alone by checkerboard method; format: functional; in short: as §1
Saccharomyces cerevisiae [13] = assay: Antifungal activity against Saccharomyces cerevisiae AD over-expressing Candida albicans CDR1 transporter after 48 hrs; format: functional
In short: (§4)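 S. cerevisiae AD1-8u− derivative overexpressing the transporter, grown in YEPD at 30 °C. Cells (10^4) incubated 48 h at 30 °C with a range of inhibitor concentrations […]; growth read as OD600. Growth without inhibitor taken as 100%; MIC80 is the concentration decreasing growth by 80%. Means ± SD of three independent experiments.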

Saccharomyces cerevisiae [14] = assay: Antifungal activity against Saccharomyces cerevisiae AD over-expressing Candida albicans MDR1 transporter after 48 hrs; format: functional; in short: as §4
Candida albicans [15] = assay: Inhibition of Candida albicans MDR1 expressed in Saccharomyces cerevisiae AD assessed as ratio of MIC80 of compound in combinantion with fluconazole to MIC80 of compound alone for Saccharomyces cerevisiae AD by checkerboard method; in short: as §1
Candida albicans [16] = assay: Inhibition of Candida albicans MDR1 transporter expressed in Saccharomyces cerevisiae AD cells assessed as nile red dye accumulation at 70 uM after 30 mins by flow cytometric analysis relative to control; format: cell-based; design: Activity: scale not given: the % may be the effect or the level left; in short: as §2

| SMILES | Ratio (Candida albicans [1]) | Activity (Candida albicans [2]) [%] | fractional inhibitory concentration index (FICI) (Saccharomyces cerevisiae [3]) | MIC80 (Saccharomyces cerevisiae [4]) [µM] | fractional inhibitory concentration index (FICI) (Candida albicans [5]) | Ratio (Candida albicans [6]) | Ratio (Saccharomyces cerevisiae [7]) | Ratio (Candida albicans [8]) | fractional inhibitory concentration index (FICI) (Candida albicans [9]) | Ratio (Saccharomyces cerevisiae [10]) | Ratio (Saccharomyces cerevisiae [11]) | Ratio (Saccharomyces cerevisiae [12]) | MIC80 (Saccharomyces cerevisiae [13]) [µM] | MIC80 (Saccharomyces cerevisiae [14]) [µM] | Ratio (Candida albicans [15]) | Activity (Candida albicans [16]) [%] |
| --- | --- | --- | --- | --- | --- | --- | --- | --- | --- | --- | --- | --- | --- | --- | --- | --- |
| C=C1[C@@H](OC(C)=O)[C@H]2[C@@H](OC(=O)COC(=O)c3ccccc3)[C@](C)(OC(C)=O)C[C@]2(O)C(=O)[C@@H](C)/C=C/C(C)(C)[C@H](OC(C)=O)[C@H](OC(C)=O)[C@H]1OC(=O)C(C)C | 0.2 | 92 | 2 | 324 (≈ 259 µg/mL) | 1.2 | 1 | 1.2 | 1 | 2 | 1.2 | 1 | 1 | 416 (≈ 333 µg/mL) | 411 (≈ 329 µg/mL) | 1 |  |
| CC(=O)O[C@H]1[C@@H](OC(C)=O)C(C)(C)/C=C/[C@@](C)(O)C(=O)[C@@]2(O)C[C@@](C)(OC(C)=O)[C@H](OC(C)=O)[C@@H]2[C@H]2OC(=O)CC[C@@]2(OC(C)=O)[C@@H]1OC(=O)C(C)C | 1 | 85 | 2 | 682 (≈ 515 µg/mL) | 2 | 1 | 1.01 | 0.5 | 1 | 1.04 | 1 | 1 | 711 (≈ 537 µg/mL) | 691 (≈ 522 µg/mL) | 0.5 | 79 |
| C=C1[C@@H](OC(C)=O)[C@H]2[C@@H](OC(=O)c3ccccc3)[C@@H](C)C[C@]2(O)[C@H](O)[C@H](C)/C=C/C(C)(C)C(=O)[C@H](OC(=O)C(C)C)[C@H]1OC(C)=O | 1 |  | 2 | 792 (≈ 509 µg/mL) | 2 | 1 | 0.85 | 1 | 2 | 0.9 | 1 | 1 | 710 (≈ 456 µg/mL) | 679 (≈ 436 µg/mL) | 1 | 74 |
| C=C1[C@@H](OC(=O)C(C)CC)[C@H]2[C@@H](O)[C@](C)(OC(C)=O)C[C@]2(O)C(=O)[C@@H](C)/C=C/C(C)(C)[C@H](OC(C)=O)[C@H](OC(C)=O)[C@H]1OC(=O)c1ccccc1 (some centres not stated) | 1 | 64 | 2 | 719 (≈ 514 µg/mL) | 1.5 | 0.5 | 0.87 | 1 | 2 | 0.9 | 1 | 1 | 681 (≈ 487 µg/mL) | 629 (≈ 450 µg/mL) | 1 | 65 |
